Converted amounts (≈) assume the structure as drawn.
Columns and labels:
[1] = molecular target: T1, Histone deacetylase 4 (Homo sapiens, UniProt P56524); test: Inhibition of HDAC4 (unknown origin) using Boc Lys(TFA) as substrate by fluorogenic assay
In short: (§1)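 Biochemical HDAC isoform assay with the artificial fluorogenic substrate Boc-Lys-(TFA)-AMC, which is specific to class IIa enzymes and HDAC8. IC50 taken as the geometric mean of three experiments.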

[2] = Selectivity index, ratio of IC50 for Class 1/2b HDAC in human Jurkat E6.1 cells using Boc-Lys-(Ac)-AMC as substrate to IC50 for Class 2A HDAC4 in human Jurkat E6.1 cells using Boc-Lys-(TFA)-AMC as substrate by fluorogenic assay
In short: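 Human Jurkat E6.1 cells were assayed with two fluorogenic substrates. Boc-Lys-(TFA)-AMC reports class IIa activity, mostly HDAC4 in this line, and Boc-Lys-(Ac)-AMC reports class I/IIb activity. IC50s are geometric means of three experiments.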

[3] = molecular target: T1, Histone deacetylase 4; test: Inhibition of Class 2A HDAC4 in human Jurkat E6.1 cells using Boc-Lys-(TFA)-AMC as substrate by fluorogenic assay; type: cell-based
In short: (§2)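 Whole-cell assay in Jurkat E6.1 cells with artificial fluorogenic substrates: Boc-Lys-(TFA)-AMC for class IIa/HDAC8 activity, which in this line is mostly HDAC4, and Boc-Lys-(Ac)-AMC for class I/IIb activity. IC50 given as the geometric mean of three experiments.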

[4] = Inhibition of Class 1/2b HDAC in human Jurkat E6.1 cells using Boc-Lys-(Ac)-AMC as substrate by fluorogenic assay; type: cell-based; in short: as §2
[5] = Kinetic solubility of the compound; type: physicochemical; conditions: read-out: Kinetic_solubility
[6] = Efflux ratio of permeability from basolateral to apical over apical to basolateral side in dog MDCK-MDR1 cells relative to wild type MDCK cells; type: ADME, cell-based, Canis lupus familiaris
[7] = Intrinsic Clearance in mouse liver microsomes; type: ADME, Microsome; conditions: read-out: CLH
[8] = Apparent permeability of the compound in dog MDCK-MDR1 cells; type: ADME, cell-based, Canis lupus familiaris
[9] = molecular target: T2, Protein deacetylase HDAC6 (Homo sapiens, UniProt Q9UBN7); test: Inhibition of HDAC6 (unknown origin) expressed in human HEK-Freestyle cells using Boc-Lys(Ac) as substrate by fluorogenic assay; type: cell-based
T2 sequence (Q9UBN7 whole entry): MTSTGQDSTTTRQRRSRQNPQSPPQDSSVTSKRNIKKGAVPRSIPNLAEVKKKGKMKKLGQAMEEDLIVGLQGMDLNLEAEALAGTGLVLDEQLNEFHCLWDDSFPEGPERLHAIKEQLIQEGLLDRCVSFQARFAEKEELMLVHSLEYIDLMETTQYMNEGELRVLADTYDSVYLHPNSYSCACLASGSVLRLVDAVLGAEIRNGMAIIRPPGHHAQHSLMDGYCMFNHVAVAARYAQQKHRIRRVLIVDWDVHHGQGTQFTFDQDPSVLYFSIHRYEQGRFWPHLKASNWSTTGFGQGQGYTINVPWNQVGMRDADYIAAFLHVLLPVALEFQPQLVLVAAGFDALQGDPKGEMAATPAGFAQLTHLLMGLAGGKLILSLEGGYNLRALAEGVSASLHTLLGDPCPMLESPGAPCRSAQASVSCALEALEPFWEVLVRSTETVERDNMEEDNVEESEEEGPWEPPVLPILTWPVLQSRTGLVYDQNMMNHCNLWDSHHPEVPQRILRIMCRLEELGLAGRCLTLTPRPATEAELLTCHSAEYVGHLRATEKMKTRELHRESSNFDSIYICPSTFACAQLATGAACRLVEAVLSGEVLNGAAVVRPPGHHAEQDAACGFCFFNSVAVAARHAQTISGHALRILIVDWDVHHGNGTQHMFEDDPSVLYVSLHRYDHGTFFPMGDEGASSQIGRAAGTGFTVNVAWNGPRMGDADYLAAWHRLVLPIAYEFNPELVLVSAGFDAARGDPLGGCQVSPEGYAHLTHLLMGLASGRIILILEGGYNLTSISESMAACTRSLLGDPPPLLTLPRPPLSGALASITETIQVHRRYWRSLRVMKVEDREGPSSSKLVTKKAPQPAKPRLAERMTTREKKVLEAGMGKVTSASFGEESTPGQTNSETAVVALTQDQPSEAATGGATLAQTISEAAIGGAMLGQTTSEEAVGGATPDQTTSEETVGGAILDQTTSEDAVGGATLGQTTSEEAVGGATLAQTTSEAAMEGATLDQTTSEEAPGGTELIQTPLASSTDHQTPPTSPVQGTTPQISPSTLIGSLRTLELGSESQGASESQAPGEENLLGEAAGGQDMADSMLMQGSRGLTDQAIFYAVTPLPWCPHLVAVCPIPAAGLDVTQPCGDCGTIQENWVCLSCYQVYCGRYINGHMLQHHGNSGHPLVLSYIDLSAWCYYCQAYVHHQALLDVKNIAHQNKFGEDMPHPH
In short: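 HDAC6 was supplied as lysate of HEK cells overexpressing the enzyme. Activity was read with the class I/IIb-specific fluorogenic substrate Boc-Lys-(Ac)-AMC. IC50 is the geometric mean of three experiments.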

[10] = molecular target: Histone deacetylase 2 (Homo sapiens, UniProt Q92769); test: Inhibition of HDAC2 (unknown origin) using Ac-Arg-Gly-Lys(Ac) as substrate by fluorogenic assay
Chain of Histone deacetylase 2 (Q92769 whole entry): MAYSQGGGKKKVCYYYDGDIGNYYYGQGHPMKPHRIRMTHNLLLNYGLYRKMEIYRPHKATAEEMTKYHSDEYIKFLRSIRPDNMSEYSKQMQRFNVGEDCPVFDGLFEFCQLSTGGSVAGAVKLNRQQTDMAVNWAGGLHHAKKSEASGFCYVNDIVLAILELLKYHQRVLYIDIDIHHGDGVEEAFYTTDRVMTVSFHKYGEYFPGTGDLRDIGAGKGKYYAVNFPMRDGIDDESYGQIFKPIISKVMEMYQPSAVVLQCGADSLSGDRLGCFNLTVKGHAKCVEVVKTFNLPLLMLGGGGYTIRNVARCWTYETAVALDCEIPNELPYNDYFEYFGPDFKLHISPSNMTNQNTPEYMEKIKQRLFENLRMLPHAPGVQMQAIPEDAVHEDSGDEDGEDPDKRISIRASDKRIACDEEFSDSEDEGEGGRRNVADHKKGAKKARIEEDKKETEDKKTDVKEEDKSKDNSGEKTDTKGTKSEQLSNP

[11] = molecular target: T3, Histone deacetylase 8 (Homo sapiens, UniProt Q9BY41); test: Inhibition of HDAC8 (unknown origin) using Boc-Lys(TFA) as substrate by fluorogenic assay; in short: as §1
T3 sequence (Q9BY41 whole entry): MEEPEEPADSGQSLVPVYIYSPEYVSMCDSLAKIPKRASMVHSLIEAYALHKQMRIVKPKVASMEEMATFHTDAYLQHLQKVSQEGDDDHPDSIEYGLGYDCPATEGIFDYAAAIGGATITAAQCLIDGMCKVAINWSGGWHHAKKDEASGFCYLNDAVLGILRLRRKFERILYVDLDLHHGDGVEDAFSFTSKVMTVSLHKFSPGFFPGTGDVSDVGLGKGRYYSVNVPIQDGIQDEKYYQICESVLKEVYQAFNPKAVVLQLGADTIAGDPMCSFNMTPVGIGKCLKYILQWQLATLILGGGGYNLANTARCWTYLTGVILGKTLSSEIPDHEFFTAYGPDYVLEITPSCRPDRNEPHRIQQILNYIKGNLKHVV

[12] = molecular target: Histone deacetylase 1 (Homo sapiens, UniProt Q13547); test: Inhibition of HDAC1 (unknown origin) using Ac-Arg-Gly-Lys(Ac) as substrate by fluorogenic assay
Chain of Histone deacetylase 1 (Q13547 whole entry): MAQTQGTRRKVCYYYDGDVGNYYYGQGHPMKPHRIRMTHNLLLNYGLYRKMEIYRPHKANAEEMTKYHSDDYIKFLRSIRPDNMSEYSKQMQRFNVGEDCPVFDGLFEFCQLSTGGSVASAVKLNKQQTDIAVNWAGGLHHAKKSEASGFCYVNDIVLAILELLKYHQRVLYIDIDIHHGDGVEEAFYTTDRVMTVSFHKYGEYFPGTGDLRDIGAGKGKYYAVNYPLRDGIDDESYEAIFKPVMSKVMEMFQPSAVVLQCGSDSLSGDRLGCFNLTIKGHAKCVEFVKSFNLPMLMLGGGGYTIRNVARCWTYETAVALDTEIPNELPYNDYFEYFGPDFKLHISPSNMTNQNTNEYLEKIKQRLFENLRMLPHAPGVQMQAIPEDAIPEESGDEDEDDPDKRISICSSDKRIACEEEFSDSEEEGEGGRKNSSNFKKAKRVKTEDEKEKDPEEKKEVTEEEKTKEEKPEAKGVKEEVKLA

[13] = Chemical stability of the compound in DMSO-d6 measured for 9 days at room temperature by 1H-NMR spectroscopy; type: physicochemical; conditions: 216 h; time 9 day
[14] = molecular target: Histone deacetylase 3/Nuclear receptor corepressor 1 (HDAC3/NCoR1) (Homo sapiens); test: Inhibition of HDAC3/NCOR1 (unknown origin) using Boc-Lys(Ac) as substrate by fluorogenic assay
[15] = molecular target: Histone deacetylase 5 (Homo sapiens, UniProt Q9UQL6); test: Inhibition of HDAC5 (unknown origin) using Boc Lys(TFA) as substrate by fluorogenic assay; in short: as §1
Chain of Histone deacetylase 5 (Q9UQL6 whole entry): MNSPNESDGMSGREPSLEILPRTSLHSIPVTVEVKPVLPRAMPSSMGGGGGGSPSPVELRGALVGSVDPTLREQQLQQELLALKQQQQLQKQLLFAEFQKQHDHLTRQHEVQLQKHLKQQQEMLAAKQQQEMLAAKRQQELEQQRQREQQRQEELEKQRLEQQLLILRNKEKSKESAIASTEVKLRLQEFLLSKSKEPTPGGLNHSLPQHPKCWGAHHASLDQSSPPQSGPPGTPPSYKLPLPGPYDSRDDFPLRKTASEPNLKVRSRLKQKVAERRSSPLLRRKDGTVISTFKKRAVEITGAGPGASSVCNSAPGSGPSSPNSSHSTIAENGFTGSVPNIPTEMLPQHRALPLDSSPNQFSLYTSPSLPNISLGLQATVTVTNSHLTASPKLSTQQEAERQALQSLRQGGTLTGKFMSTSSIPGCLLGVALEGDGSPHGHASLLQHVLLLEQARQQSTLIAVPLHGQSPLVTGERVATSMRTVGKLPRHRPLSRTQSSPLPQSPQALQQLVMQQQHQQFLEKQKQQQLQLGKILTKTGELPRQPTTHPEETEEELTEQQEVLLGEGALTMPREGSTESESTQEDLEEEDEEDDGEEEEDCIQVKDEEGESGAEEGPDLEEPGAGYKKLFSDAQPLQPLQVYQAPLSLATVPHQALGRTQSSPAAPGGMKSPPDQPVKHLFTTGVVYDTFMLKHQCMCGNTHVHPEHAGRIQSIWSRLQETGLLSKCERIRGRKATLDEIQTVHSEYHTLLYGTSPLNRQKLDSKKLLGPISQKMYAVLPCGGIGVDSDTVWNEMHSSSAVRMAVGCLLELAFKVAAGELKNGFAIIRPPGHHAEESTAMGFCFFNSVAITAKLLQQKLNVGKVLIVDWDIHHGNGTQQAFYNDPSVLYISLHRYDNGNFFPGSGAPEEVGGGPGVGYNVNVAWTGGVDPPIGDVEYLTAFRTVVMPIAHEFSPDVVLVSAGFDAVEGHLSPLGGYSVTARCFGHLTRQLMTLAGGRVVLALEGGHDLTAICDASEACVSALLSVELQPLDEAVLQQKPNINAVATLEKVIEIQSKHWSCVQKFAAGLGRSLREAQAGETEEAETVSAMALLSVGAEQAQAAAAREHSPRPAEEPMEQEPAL

[16] = molecular target: Histone deacetylase 9 (Homo sapiens, UniProt Q9UKV0); test: Inhibition of HDAC9 (unknown origin) using Boc Lys(TFA) as substrate by fluorogenic assay; in short: as §1
Chain of Histone deacetylase 9 (Q9UKV0 whole entry): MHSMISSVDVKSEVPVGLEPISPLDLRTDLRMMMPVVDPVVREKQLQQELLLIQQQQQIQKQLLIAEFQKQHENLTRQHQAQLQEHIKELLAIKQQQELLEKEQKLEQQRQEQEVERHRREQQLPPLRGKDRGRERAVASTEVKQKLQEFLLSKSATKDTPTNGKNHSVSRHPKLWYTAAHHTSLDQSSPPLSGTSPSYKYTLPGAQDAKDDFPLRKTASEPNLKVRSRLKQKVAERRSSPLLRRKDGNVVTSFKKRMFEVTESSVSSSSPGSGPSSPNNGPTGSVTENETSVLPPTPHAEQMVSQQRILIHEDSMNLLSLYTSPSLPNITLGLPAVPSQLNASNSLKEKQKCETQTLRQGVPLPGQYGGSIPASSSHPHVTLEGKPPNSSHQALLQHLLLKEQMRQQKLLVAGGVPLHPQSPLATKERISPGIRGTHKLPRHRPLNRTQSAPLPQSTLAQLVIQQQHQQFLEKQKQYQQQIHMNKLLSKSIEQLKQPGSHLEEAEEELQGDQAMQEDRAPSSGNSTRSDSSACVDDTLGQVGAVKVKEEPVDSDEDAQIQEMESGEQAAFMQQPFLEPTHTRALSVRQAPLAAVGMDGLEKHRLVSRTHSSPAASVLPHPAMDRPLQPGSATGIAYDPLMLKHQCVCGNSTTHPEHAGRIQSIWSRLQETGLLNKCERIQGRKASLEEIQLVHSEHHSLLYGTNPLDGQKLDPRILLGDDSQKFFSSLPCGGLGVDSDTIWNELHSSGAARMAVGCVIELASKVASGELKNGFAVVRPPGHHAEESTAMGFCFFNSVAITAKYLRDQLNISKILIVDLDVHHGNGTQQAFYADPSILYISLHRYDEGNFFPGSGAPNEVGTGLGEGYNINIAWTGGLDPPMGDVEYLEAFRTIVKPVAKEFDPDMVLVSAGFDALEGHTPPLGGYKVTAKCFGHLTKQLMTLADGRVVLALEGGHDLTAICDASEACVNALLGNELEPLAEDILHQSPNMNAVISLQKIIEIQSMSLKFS

T1 sequence (P56524 whole entry, canonical isoform): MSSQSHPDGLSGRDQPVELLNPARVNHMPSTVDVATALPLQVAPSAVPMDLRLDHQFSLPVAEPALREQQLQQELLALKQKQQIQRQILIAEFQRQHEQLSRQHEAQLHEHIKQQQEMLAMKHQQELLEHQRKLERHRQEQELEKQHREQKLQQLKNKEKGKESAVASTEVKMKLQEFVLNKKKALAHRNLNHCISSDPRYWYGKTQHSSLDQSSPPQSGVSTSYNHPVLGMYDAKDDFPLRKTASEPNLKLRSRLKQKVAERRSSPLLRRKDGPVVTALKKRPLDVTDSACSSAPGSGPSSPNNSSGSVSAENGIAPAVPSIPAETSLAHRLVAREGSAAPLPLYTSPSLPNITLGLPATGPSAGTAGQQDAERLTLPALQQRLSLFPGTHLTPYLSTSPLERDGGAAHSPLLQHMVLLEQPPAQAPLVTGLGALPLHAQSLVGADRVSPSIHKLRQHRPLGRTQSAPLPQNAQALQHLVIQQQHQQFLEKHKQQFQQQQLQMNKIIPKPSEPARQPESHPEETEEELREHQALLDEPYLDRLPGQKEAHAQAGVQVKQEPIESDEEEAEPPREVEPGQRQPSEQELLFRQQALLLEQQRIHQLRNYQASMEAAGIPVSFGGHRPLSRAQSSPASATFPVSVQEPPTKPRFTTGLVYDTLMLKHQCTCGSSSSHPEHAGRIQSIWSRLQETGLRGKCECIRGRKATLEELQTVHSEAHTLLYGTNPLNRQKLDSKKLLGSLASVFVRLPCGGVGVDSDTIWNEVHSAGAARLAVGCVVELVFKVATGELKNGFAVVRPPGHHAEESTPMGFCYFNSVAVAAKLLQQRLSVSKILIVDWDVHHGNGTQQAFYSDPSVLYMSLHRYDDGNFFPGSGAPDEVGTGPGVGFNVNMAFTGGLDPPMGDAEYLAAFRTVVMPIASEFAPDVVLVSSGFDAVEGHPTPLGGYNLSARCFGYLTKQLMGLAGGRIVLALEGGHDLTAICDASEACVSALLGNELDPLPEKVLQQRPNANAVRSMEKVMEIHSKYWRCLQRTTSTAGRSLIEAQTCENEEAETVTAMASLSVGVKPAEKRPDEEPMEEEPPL

Structure (SMILES) | IC50 [1] [nM] | IC50 [3] [nM] | IC50 [4] [nM] | solubility kinetic [5] [µM] | Ratio [6] | CLint scaled [7] [mL/min/kg] | Ratio IC50 [2] | further results
C[C@@H](CN1CCCC1)NC(=O)c1ccc(-c2noc(C(F)(F)F)n2)cc1 | 50 | 730 | 43000 |  |  |  | 59 | 
C[C@H](CN1CCC[C@H]1C)NC(=O)c1ccc(-c2noc(C(F)(F)F)n2)cc1 | 70 | 600 | 14000 | 178 (≈ 68.1 µg/mL) |  |  |  | 
CC(C)(CN1CCCC1)NC(=O)c1ccc(-c2noc(C(F)(F)F)n2)cc1 | 280 | 310 | 12000 |  |  |  | 39 | 
CCCN(CCC)C[C@@H](C)NC(=O)c1ccc(-c2noc(C(F)F)n2)cc1 | 890 | 19000 |  |  |  |  |  | 
O=C(NC1(CN2CCCC2)CC1)c1ccc(-c2noc(C(F)(F)F)n2)cc1 | 40 | 180 | 6400 |  |  |  | 36 | 
CCCN(CCC)C[C@@H](C)NC(=O)c1ccc(-c2nc(C(F)(F)F)no2)cc1 | 28000 | > 50000 |  |  |  |  |  | 
C[C@H](CN1CCC(F)(F)CC1)NC(=O)c1ccc(-c2noc(C(F)(F)F)n2)cc1 | 130 | 380 | > 50000 | 25 (≈ 10.5 µg/mL) |  |  | >132 | 
CCCN(CCC)C[C@@H](C)NC(=O)c1ccc(-c2noc(C(F)(F)F)n2)cc1 |  |  | 3000 | 140 (≈ 55.8 µg/mL) |  | 834 |  | Papp [8]: 54.1 ×10⁻⁶ cm/s; IC50 [9]: 6400 nM; IC50 [10]: 9300 nM; IC50 [11]: 2900 nM; IC50 [12]: 6000 nM; Stabilty [13]: Stable
CCCN(CCC)C[C@@H](C)NC(=O)c1ccc(-c2noc(C)n2)cc1 | > 50000 | > 50000 |  |  |  |  |  | 
O=C(NCCN1CCCC1)c1ccc(-c2noc(C(F)(F)F)n2)cc1 | 30 | 250 | 3700 | 169 (≈ 59.9 µg/mL) |  | 76 |  | IC50 [14]: 5100 nM; Papp [8]: 60.4 ×10⁻⁶ cm/s; IC50 [9]: 9800 nM; IC50 [10]: 26000 nM; IC50 [15]: 90 nM; IC50 [11]: 2800 nM; IC50 [12]: 13000 nM; IC50 [16]: 70 nM
C[C@H](CN1CCC(F)(F)C1)NC(=O)c1ccc(-c2noc(C(F)(F)F)n2)cc1 | 230 | 1300 | > 50000 | 52 (≈ 21 µg/mL) |  |  | >38 | 
CCCN(CCC)C[C@@H](C)NC(=O)c1ccc(-c2ncon2)cc1 | > 50000 | > 50000 |  |  |  |  |  | 

More lines, main results first:

IC50 [1] [nM] | IC50 [3] [nM] | IC50 [4] [nM] | solubility kinetic [5] [µM] | Ratio [6] | CLint scaled [7] [mL/min/kg] | Structure (SMILES) | Ratio IC50 [2] | further results
10 | 30 | 1700 |  | 1.2 | 128 | C[C@H](CN1CCCCCC1)NC(=O)c1ccc(-c2noc(C(F)(F)F)n2)cc1 | 57 | 
30 | 100 | 10300 |  | 1.2 | 214 | C[C@H](CN1CCC(F)CC1)NC(=O)c1ccc(-c2noc(C(F)(F)F)n2)cc1 | 103 | 
 | 70 | 9000 | 157 (≈ 60 µg/mL) | 1.6 | 66 | C[C@H](CN1CCCCC1)NC(=O)c1ccc(-c2noc(C(F)(F)F)n2)cc1 | 129 | 
10 | 70 | 10000 | 178 (≈ 65.6 µg/mL) | 2.2 | 65 | C[C@H](CN1CCCC1)NC(=O)c1ccc(-c2noc(C(F)(F)F)n2)cc1 | 143 | 
3 | 10 | 1500 | 51 (≈ 22.9 µg/mL) | 1.1 | 757 | C[C@H](CN1CCC[C@H](OC(F)F)C1)NC(=O)c1ccc(-c2noc(C(F)(F)F)n2)cc1 | 150 | 
20 | 60 | 3600 |  | 1.2 | 661 | C[C@H](CN1CCC[C@@H](OC(F)F)C1)NC(=O)c1ccc(-c2noc(C(F)(F)F)n2)cc1 | 60 | 
2 | 10 | 520 | 150 (≈ 61.6 µg/mL) | 1 | 1290 | C[C@H](CN1CCCC(C)(C)C1)NC(=O)c1ccc(-c2noc(C(F)(F)F)n2)cc1 | 52 | 

— ChEMBL document CHEMBL4680373, “Evaluation of 5-(Trifluoromethyl)-1,2,4-oxadiazole-Based Class IIa HDAC Inhibitors for Huntington's Disease” (ACS Med Chem Lett, 2021)
